In the array DNA melting data of Ke et al. (doi:10.1101/2024.01.08.574731):

Assays:
[1] = melting temperature; fluorescence melt of hairpins on a sequencing array, two-state fit, raised by 9.35 °C to match UV melts; details: sodium 0.088 M
Method in brief: (§1)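 Melting temperature and folding enthalpy were obtained by bootstrapped two-state fitting. Fits used Cy3 fluorescence of library hairpins with annealed Cy3 and quencher oligos on a sequenced MiSeq flow cell, imaged in 50 mM Na-HEPES pH 8.0, 25 mM NaCl in 2.5 °C steps up to 60 °C and normalised to pre-quench Cy3 and control constructs. Four replicates were combined by inverse-variance weighting, and fitted temperatures were raised by 9.35 °C to match UV melts.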

[2] = folding enthalpy; higher = less favourable; fluorescence melt of hairpins on a sequencing array, two-state fit; details: sodium 0.088 M
Method in brief: as §1

| Sequence | Tm [1] [°C] | folding enthalpy [2] [kcal/mol] |
| --- | --- | --- |
| GCATTGCGAAAGCACTGC (((.(((....))).))) | 52.2 | -45.1 |
| GCATTGCGAAAGCCAGGC ((.(.((....)).).)) | 38.5 | -17.6 |
| GCATTGCGAAAGCCCTGC (((..((....))..))) | 34.5 | -14.6 |
| GCATTGCGAAAGCCGTGC (((..((....))..))) | 41.2 | -22 |
| GCATTGCGAAAGCGATGC ((((.((....)).)))) | 67.5 | -38 |
| GCATTGGGAAACCAATGC (((((((....))))))) | 65.8 | -44.9 |
| GCATTGGGAAACTGATGC ((((..(....)..)))) | 38.8 | -30 |
| GCATTTCGAAAGAATGC (((.(((....)))))) | 45.5 | -30.5 |
| GCATTTGCGAAAGCATGC (((..(((....)))))) | 44.9 | -17.9 |
| GCCAAAGCGAAAGCTGGC (((..(((....)))))) | 59.7 | -26.1 |
| GCCAAAGGAAACTTCGGC (((.(((....))).))) | 39.6 | -24 |
| GCCAACCGAAAGGTAGGC (((.(((....))).))) | 60.4 | -39.1 |
| GCCAACGAAAGTTCAGGC ((((((....)))..))) | 40.7 | -28.2 |
| GCCAACGAAAGTTCGGC ((((((....))).))) | 51.2 | -26.3 |
| GCCAACGAAAGTTTGGGC ((((((....)))..))) | 46 | -26.9 |
| GCCAAGCGAAAGCATGGC ((((.((....)).)))) | 67 | -34.9 |
| GCCAAGCGAAAGCCAGGC (((..((....))..))) | 54.5 | -22.2 |
| GCCAAGCGAAAGCTAGGC (((.(((....))).))) | 60.4 | -40.1 |
| GCCAAGGAAACTTGGC ((((((....)))))) | 62.9 | -38.2 |
| GCCAATCGAAAGATAGGC (((.(((....))).))) | 52.1 | -35.6 |
| GCCACAGGAAACCGTGGC (((((.(....).))))) | 55.4 | -43 |
| GCCACAGGAAACTATGGC ((((.((....)).)))) | 39.3 | -31.8 |
| GCCACAGGAAACTGCGGC (((.(((....))).))) | 52 | -56.4 |

| Sequence | Tm [1] [°C] | folding enthalpy [2] [kcal/mol] |
| --- | --- | --- |
| GCCACCACGAAAGTGGGC (((..(((....)))))) | 46 | -9.17 |
| GCCACCCCGAAAGGGGGC (((..(((....)))))) | 55.8 | -11.4 |
| GCCACCGAAAGGTAGGGC ((((((....)))..))) | 52.7 | -27.6 |
| GCCACCGAAAGGTCTGGC ((((((....)))..))) | 47.4 | -19.4 |
| GCCACCGAAAGGTGAGGC ((((((....)))..))) | 54.9 | -14.1 |
| GCCACCGGAAACGGCGAC (.(.(((....))).).) | 34.7 | -14.2 |
| GCCACCGGAAACGGTGAC (.(((((....))))).) | 48.8 | -14 |
| GCCACGCGAAAGCACGGC (((..((....))..))) | 61.9 | -35.9 |
| GCCACGCGAAAGCCTGGC ((((.((....)).)))) | 59.6 | -30.4 |
| GCCACGCGAAAGCGTCGC ((.((((....)))).)) | 60.2 | -16.1 |
| GCCACGCGAAAGCTAGGC (((..((....))..))) | 52.1 | -21.9 |
| GCCACGGGAAACCGTAGC ((.((((....)))).)) | 46.6 | -23.2 |
| GCCACTGGAAACAACGGC (((..((....))..))) | 27.6 | -17.3 |
| GCCACTGGAAACAATGGC ((((.((....)).)))) | 42.2 | -26.7 |
| GCCACTGGAAACAGTAGC ((.((((....)))).)) | 40.5 | -27.7 |
| GCCACTGGAAACAGTGAC (.(((((....))))).) | 46.3 | -18.9 |
| GCCACTTCGAAAGAAGGC (((..(((....)))))) | 35.5 | -13 |
| GCCAGAGAAATCTGGC ((((((....)))))) | 64.3 | -31.8 |
| GCCAGCACGAAAGTGGGC (((..(((....)))))) | 50.9 | -26.9 |
| GCCAGCGAAAGCTACGGC ((((((....)))..))) | 49.8 | -19.9 |
| GCCAGCGAAAGCTTAGGC ((((((....)))..))) | 52 | -27.3 |
| GCCAGCGAAAGCTTGGC ((((((....))).))) | 63.9 | -27.4 |
| GCCAGCGAAAGCTTGGGC ((((((....)))..))) | 52.5 | -26.7 |

| Sequence | Tm [1] [°C] | folding enthalpy [2] [kcal/mol] |
| --- | --- | --- |
| GCCAGCGCGAAAGCGGGC (((..(((....)))))) | 61.2 | -16.1 |
| GCCAGCGGAAACGCCAGC ((..(((....)))..)) | 39 | -13.7 |
| GCCAGCGGAAACGCTAGC ((.((((....)))).)) | 49 | -20.5 |
| GCCAGCGGAAACGCTGAC (.(((((....))))).) | 51.5 | -13.7 |
| GCCAGGCGAAAGCACGGC (((..((....))..))) | 60.6 | -18.3 |
| GCCAGGCGAAAGCATTGC ((.(.((....)).).)) | 35.7 | -13.1 |
| GCCAGGGGAAACCCTGAC (.(((((....))))).) | 47.6 | -15.4 |
| GCCAGGGGAAACTCTGGC (((((.(....).))))) | 56.1 | -40.9 |
| GCCAGGTCGAAAGACGGC (((..(((....)))))) | 53.4 | -34.7 |
| GCCAGTCGAAAGACAGGC (((.(((....))).))) | 62.8 | -29.6 |
| GCCAGTGCGAAAGCAGGC (((..(((....)))))) | 53.7 | -15.7 |
| GCCAGTGGAAACACTGAC (.(((((....))))).) | 46.1 | -15.8 |
| GCCATACGAAAGTACGGC (((.(((....))).))) | 51.5 | -37 |
| GCCATAGGAAACTGTGGC ((((.((....)).)))) | 52.2 | -39.1 |
| GCCATATCGAAAGATGGC (((..(((....)))))) | 48.2 | -34.6 |
| GCCATCCGAAAGGAAGGC (((.(((....))).))) | 57.9 | -31.3 |
| GCCATCGAAAGATCCGGC ((((((....)))..))) | 33.2 | -19.6 |
| GCCATCGAAAGATTCGGC ((((((....)))..))) | 36.9 | -21 |
| GCCATCGAAAGATTGGGC ((((((....)))..))) | 44.1 | -26.8 |
| GCCATCTCGAAAGAGGGC (((..(((....)))))) | 48.9 | -35.2 |
| GCCATGCGAAAGCAACGC ((..(((....)))..)) | 29 | -8.26 |
| GCCATGCGAAAGCACGGC (((.(((....))).))) | 56.9 | -49.1 |
| GCCATGCGAAAGCGAGGC (((..((....))..))) | 60 | -21.6 |

| Sequence | Tm [1] [°C] | folding enthalpy [2] [kcal/mol] |
| --- | --- | --- |
| GCCATGCGAAAGCTCGGC (((..((....))..))) | 52.5 | -23.6 |
| GCCATGCGAAAGCTGGGC (((..((....))..))) | 62.6 | -26.4 |
| GCCATGCGAAAGCTTTGC ((.(.((....)).).)) | 36.1 | -11.7 |
| GCCATGGGAAACCACGGC (((.(((....))).))) | 47.7 | -36.5 |
| GCCATGGGAAACTATGGC (((((.(....).))))) | 52.5 | -37.4 |
| GCCATTACGAAAGTAGGC (((..(((....)))))) | 42.2 | -25.6 |
| GCCATTGGAAACAATGAC (.(((((....))))).) | 38.8 | -19.1 |
| GCCCAACGAAAGTTAGGC (((.(((....))).))) | 48.7 | -34.3 |
| GCCCACCCGAAAGGGGGC (((..(((....)))))) | 58.4 | -17.6 |
| GCCCACGAAAGTGAGGC ((((((....))).))) | 64 | -31.1 |
| GCCCACGAAAGTGAGGGC ((((((....)))..))) | 59.9 | -28.2 |
| GCCCACTCGAAAGAGGGC (((..(((....)))))) | 50.6 | -22.5 |
| GCCCAGCGAAAGCAGTGC ((.(.((....)).).)) | 34.7 | -13.3 |
| GCCCAGCGAAAGCCAGGC (((..((....))..))) | 55.2 | -20.6 |
| GCCCAGCGAAAGCCTGGC (((..((....))..))) | 56.1 | -13 |
| GCCCAGCGAAAGCTACGC ((..(((....)))..)) | 30.2 | -5.73 |
| GCCCAGCGAAAGCTGAGC ((.((((....)))).)) | 63.3 | -15.2 |
| GCCCAGCGAAAGCTGCGC ((.((((....)))).)) | 59 | -17.1 |
| GCCCAGCGAAAGCTGGC (((.(((....)))))) | 61 | -9.03 |
| GCCCAGGGAAACCTGAGC ((.((((....)))).)) | 45.5 | -19.2 |
| GCCCATCGAAAGATAGGC (((.(((....))).))) | 47.2 | -30.5 |
